Assay [1] concerns BT-549. Kind of assay: In vitro tumor cell growth inhibition was reported as the concentration that reduces BT-549 breast cancer cell growth to 50% of level at the start experiment. The note with it: Homo sapiens, read-out: Log LC50 (the source's name) (converted). It counts as functional. The gist of the method: (§1)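 Tested in the NCI in vitro anticancer screen, which covers about 60 human cell lines from eight solid-tumour types and leukaemia. Values were read from dose-response curves as log molar concentration. The endpoint is the concentration that reduces cell growth to 50% of the level at the start of the experiment (LC50).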

For assay [2], the system named is Hs-578T. Kind of assay: In vitro tumor cell growth inhibition was reported as the concentration that reduces HS 578T breast cancer cell growth to 50% of level at the start experiment. It counts as functional. Particulars: Homo sapiens, read-out: Log LC50 (the source's name) (converted). The gist of the method:
as §1

In assay [3] the test system is Tumor Cell line. Kind of assay: In vitro inhibition of cell growth. Format: functional, Homo sapiens.
For assay [4], the system named is Tumor Cell line. The experiment in a line: Concentration which reduces cell growth to level at the start of the experiment was reported as the mean graph medium for all the cell lines tested in vitro conditions. It counts as functional, Homo sapiens. The gist of the method: (§2)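 NCI in vitro screen covering about 60 human cell lines from eight solid tumour types and leukaemia. Results were derived from dose-response curves. TGI is the concentration that holds cell growth at the level present at the start of the experiment. Values are given as log molar concentration. The mean graph midpoint (MG-MID) is the average across all cell lines tested, with a range of TGI values.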

In assay [5] the test system is M14. The experiment in a line: In vitro tumor cell growth inhibition was reported as the concentration that reduces M14 melanoma cell growth to 50% of level at the start experiment. It counts as functional. Particulars: Homo sapiens, read-out: Log LC50 (the source's name) (converted). The gist of the method:
as §1

The test system of assay [6] is MCF7. Kind of assay: In vitro tumor cell growth inhibition was reported as the concentration that reduces MCF-7 breast cancer cell growth to level at the start experiment. It counts as functional, Homo sapiens. In short, it runs like this:
as §2

Assay [7] relates to MCF7. Kind of assay: In vitro tumor cell growth inhibition was reported as the concentration that reduces MCF-7 breast cancer cell growth to 50% of level at the start experiment. It counts as functional. Particulars: Homo sapiens, read-out: Log LC50 (the source's name) (converted). In short, it runs like this:
as §1

The subject of assay [8] is LOX IMVI. Kind of assay: In vitro tumor cell growth inhibition was reported as the concentration that reduces LOXIMVI melanoma cell growth to level at the start experiment. Format: functional, Homo sapiens. In short, it runs like this: as §2
In assay [9] the test system is LOX IMVI. Kind of assay: In vitro tumor cell growth inhibition was reported as the concentration that reduces LOXIMVI melanoma cell growth to 50% of level at the start experiment. It counts as functional. Particulars: Homo sapiens, read-out: Log LC50 (the source's name) (converted). The gist of the method:
as §1

The test system of assay [10] is MDA-MB-231. Kind of assay: In vitro tumor cell growth inhibition was reported as the concentration that reduces MDA-MB-231/ATCC breast cancer cell growth to level at the start experiment. Format: functional, Homo sapiens. The gist of the method:
as §2

The test system of assay [11] is MDA-MB-231. The experiment in a line: In vitro tumor cell growth inhibition was reported as the concentration that reduces MDA-MB-231/ATCC breast cancer cell growth to 50% of level at the start experiment.. It counts as functional. The note with it: Homo sapiens, read-out: Log LC50 (the source's name) (converted). The gist of the method: as §1
Assay [12] concerns MDA-N. Kind of assay: In vitro tumor cell growth inhibition was reported as the concentration that reduces MDA-N breast cancer cell growth to level at the start experiment. It counts as functional, Homo sapiens. The gist of the method:
as §2

Assay [13] deals with MDA-N. Kind of assay: In vitro tumor cell growth inhibition was reported as the concentration that reduces MDA-N breast cancer cell growth to 50% of level at the start experiment. It counts as functional. Particulars: Homo sapiens, read-out: Log LC50 (the source's name) (converted). In short, it runs like this: as §1
In assay [14] the test system is MDA-MB-435. The experiment in a line: In vitro tumor cell growth inhibition was reported as the concentration that reduces MDA-MB-435 breast cancer cell growth to level at the start experiment. It counts as functional, Homo sapiens. The gist of the method:
as §2

For assay [15], the system named is MDA-MB-435. The experiment in a line: In vitro tumor cell growth inhibition was reported as the concentration that reduces MDA-MB-435 breast cancer cell growth to 50% of level at the start experiment. Format: functional. The note with it: Homo sapiens, read-out: Log LC50 (the source's name) (converted). The gist of the method:
as §1

The test system of assay [16] is Malme-3M. Kind of assay: In vitro tumor cell growth inhibition was reported as the concentration that reduces MALME-3M melanoma cell growth to level at the start experiment. Format: functional, Homo sapiens. The gist of the method: as §2
The test system of assay [17] is Malme-3M. Kind of assay: In vitro tumor cell growth inhibition was reported as the concentration that reduces MALME-3M melanoma cell growth to 50% of level at the start experiment. Format: functional. Particulars: Homo sapiens, read-out: Log LC50 (the source's name) (converted). In short, it runs like this:
as §1

In assay [18] the test system is SK-MEL-2. The experiment in a line: In vitro tumor cell growth inhibition was reported as the concentration that reduces SK-MEL-2 melanoma cell growth to 50% of level at the start experiment. It counts as functional. The note with it: Homo sapiens, read-out: Log LC50 (the source's name) (converted). The gist of the method: as §1
For assay [19], the system named is SK-MEL-5. The experiment in a line: In vitro tumor cell growth inhibition was reported as the concentration that reduces SK-MEL-5 melanoma cell growth to level at the start experiment. It counts as functional, Homo sapiens. In short, it runs like this: as §2
Assay [20] deals with SK-MEL-5. Kind of assay: In vitro tumor cell growth inhibition was reported as the concentration that reduces SK-MEL-5 melanoma cell growth to 50% of level at the start experiment. It counts as functional. The note with it: Homo sapiens, read-out: Log LC50 (the source's name) (converted). The gist of the method:
as §1

Assay [21] relates to T47D. The experiment in a line: In vitro tumor cell growth inhibition was reported as the concentration that reduces T-47D breast cancer cell growth to level at the start experiment. It counts as functional, Homo sapiens. The gist of the method: as §2
The test system of assay [22] is T47D. Kind of assay: In vitro tumor cell growth inhibition was reported as the concentration that reduces T-47D breast cancer cell growth to 50% of level at the start experiment. It counts as functional. The note with it: Homo sapiens, read-out: Log LC50 (the source's name) (converted). The gist of the method:
as §1

In assay [23] the test system is BT-549. Kind of assay: In vitro tumor cell growth inhibition was reported as the concentration that reduces BT-549 breast cancer cell growth to level at the start experiment. It counts as functional, Homo sapiens. The gist of the method: as §2
The subject of assay [24] is Hs-578T. Kind of assay: In vitro tumor cell growth inhibition was reported as the concentration that reduces HS 578T breast cancer cell growth to level at the start experiment. It counts as functional, Homo sapiens. In short, it runs like this: as §2
Assay [25] deals with M14. Kind of assay: In vitro tumor cell growth inhibition was reported as the concentration that reduces M14 melanoma cell growth to level at the start experiment. Format: functional, Homo sapiens. The gist of the method: as §2
Assay [26] concerns SK-MEL-2. The experiment in a line: In vitro tumor cell growth inhibition was reported as the concentration that reduces SK-MEL-2 melanoma cell growth to level at the start experiment. It counts as functional, Homo sapiens. In short, it runs like this:
as §2

Molecules are shown by their SMILES.

For `Cc1nc2c(o1)C(=O)c1ccccc1/C2=N/c1ccccc1`, the CC50 in assay [1] is 6.31 µM; in assay [2], greater than 100 µM; in [5], 3.98 µM; in assay [7], greater than 100 µM; in assay [9], 6.31 µM; in assay [11] it was greater than 100 µM. The CC50 in [13] was 3.16 µM; in assay [15] it was 3.16 µM; in [17], 5.01 µM; in assay [18], 6.31 µM; in assay [20], 5.01 µM; in [22], greater than 100 µM. The same compound had a Range in [3] of 2.02. Further, the Log concentration in assay [4] is -5.13; in [6], -5.3; in assay [8], -5.6; in [10], -4.7; in assay [12], -6; in [14], -6. Moreover, the Log concentration in [16] is -5.6; in assay [19] it was -5.6; in assay [21], -5.1; in assay [23], -5.5; in assay [24], -5.3; in assay [25], -5.9. Moreover, the Log concentration in assay [26] is given as -5.6.

In the case of `Cc1nc2c(o1)/C(=N\c1ccccc1)c1ccccc1C2=O`, the Range in assay [3] is 1.44. This compound yielded a Log concentration in assay [4] of -4.62.

`Cc1nc2c(o1)/C(=N\c1ccccc1)c1ccccc1/C2=N/c1ccccc1` registered a Range in [3] of 0.49. The Log concentration in assay [4] is -4.02.
